Active and inactive are the calls of the source.
Key:
Mus musculus [1] = assay: Inhibition of FAAH in C57Bl/6J mouse brain assessed as increase of anandamide level at 50 mg/kg, po after 1 hr relative to control; format: functional
Summary of the method: (§1)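 Male C57Bl/6J mice (<6 months, 20–28 g) given compound orally as a PEG300 solution at 10, 25 or 50 mg/kg, with 3 mice per group in the 50 mg/kg p.o. comparison; brains collected 1 h post-dose. Lipids extracted in CHCl3:MeOH:Tris pH 8.0 with deuterated internal standards, then measured by C18 LC-ESI-MS/MS relative to vehicle-treated mice.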

Mus musculus [2] = assay: Inhibition of FAAH in C57Bl/6J mouse brain assessed as increase of arachidonic acid level at 30 mg/kg, ip after 1 hr relative to control; format: functional; conditions: route intraperitoneal
Summary of the method: (§2)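 Male C57Bl/6J mice (<6 months, 20–28 g) dosed i.p. at 30 mg/kg in 18:1:1 saline:ethanol:emulphor emulsion; brains taken 1 h later. One mouse in the initial screen, 3 per group in the follow-up. Brain homogenized in CHCl3:MeOH:Tris pH 8.0 with deuterated lipid standards; organic extract quantified by reverse-phase C18 LC-ESI-MS/MS against vehicle controls.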

Mus musculus [3] = assay: Inhibition of FAAH in C57Bl/6J mouse brain assessed as increase of 2-arachidonoylglycerol level at 50 mg/kg, po after 1 hr relative to control; format: functional; summary of the method: as §1
Mus musculus [4] = assay: Inhibition of FAAH in C57Bl/6J mouse liver assessed as increase of anandamide level at 30 mg/kg, ip after 1 hr relative to control; format: functional; conditions: route intraperitoneal
[5] = target: T1, Fatty-acid amide hydrolase 1 (Rattus norvegicus, UniProt P97612); assay: Inhibition of rat recombinant FAAH expressed in Escherichia coli assessed as [14C]-labeled oleamide to oleic acid conversion
T1 sequence (P97612 whole entry): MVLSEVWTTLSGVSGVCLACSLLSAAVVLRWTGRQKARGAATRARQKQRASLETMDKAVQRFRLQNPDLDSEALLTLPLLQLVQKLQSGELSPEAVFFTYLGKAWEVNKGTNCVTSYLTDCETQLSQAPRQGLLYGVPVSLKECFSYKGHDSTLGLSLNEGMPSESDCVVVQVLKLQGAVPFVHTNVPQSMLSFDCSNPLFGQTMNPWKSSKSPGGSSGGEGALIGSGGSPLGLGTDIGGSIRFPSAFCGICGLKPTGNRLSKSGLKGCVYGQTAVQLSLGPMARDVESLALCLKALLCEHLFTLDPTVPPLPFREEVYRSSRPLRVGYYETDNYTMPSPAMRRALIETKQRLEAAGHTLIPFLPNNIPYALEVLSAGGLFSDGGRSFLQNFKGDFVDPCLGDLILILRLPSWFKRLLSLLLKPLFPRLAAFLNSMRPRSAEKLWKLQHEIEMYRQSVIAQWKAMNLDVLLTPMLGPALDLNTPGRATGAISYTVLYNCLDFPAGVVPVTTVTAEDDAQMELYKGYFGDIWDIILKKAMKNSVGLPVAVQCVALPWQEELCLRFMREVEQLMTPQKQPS

Mus musculus [6] = assay: Inhibition of FAAH in C57Bl/6J mouse brain assessed as increase of N-palmitoyl ethanolamine level at 30 mg/kg, ip after 1 hr relative to control; format: functional; conditions: route intraperitoneal; summary of the method: as §2
Mus musculus [7] = assay: Inhibition of FAAH in C57Bl/6J mouse brain assessed as increase of anandamide level at 30 mg/kg, ip after 1 hr relative to control; format: functional; conditions: route intraperitoneal; summary of the method: as §2
Mus musculus [8] = assay: Inhibition of FAAH in C57Bl/6J mouse liver assessed as increase of 2-arachidonoylglycerol level at 30 mg/kg, ip after 1 hr relative to control; format: functional; conditions: route intraperitoneal
Mus musculus [9] = assay: Inhibition of FAAH in C57Bl/6J mouse liver assessed as increase of N-palmitoyl ethanolamine level at 30 mg/kg, ip after 1 hr relative to control; format: functional; conditions: route intraperitoneal
Mus musculus [10] = assay: Inhibition of FAAH in C57Bl/6J mouse brain assessed as increase of 2-arachidonoylglycerol level at 30 mg/kg, ip after 1 hr relative to control; format: functional; conditions: route intraperitoneal; summary of the method: as §2
Mus musculus [11] = assay: Inhibition of FAAH in C57Bl/6J mouse brain assessed as increase of N-palmitoyl ethanolamine level at 50 mg/kg, po after 1 hr relative to control; format: functional; summary of the method: as §1
[12] = target: T2, Fatty-acid amide hydrolase 1 (Homo sapiens) (UniProt O00519); assay: Reversible inhibition of full-length human FAAH expressed in COS-7 cells by Lineweaver-Burk analysis; format: cell-based
T2 sequence (whole entry): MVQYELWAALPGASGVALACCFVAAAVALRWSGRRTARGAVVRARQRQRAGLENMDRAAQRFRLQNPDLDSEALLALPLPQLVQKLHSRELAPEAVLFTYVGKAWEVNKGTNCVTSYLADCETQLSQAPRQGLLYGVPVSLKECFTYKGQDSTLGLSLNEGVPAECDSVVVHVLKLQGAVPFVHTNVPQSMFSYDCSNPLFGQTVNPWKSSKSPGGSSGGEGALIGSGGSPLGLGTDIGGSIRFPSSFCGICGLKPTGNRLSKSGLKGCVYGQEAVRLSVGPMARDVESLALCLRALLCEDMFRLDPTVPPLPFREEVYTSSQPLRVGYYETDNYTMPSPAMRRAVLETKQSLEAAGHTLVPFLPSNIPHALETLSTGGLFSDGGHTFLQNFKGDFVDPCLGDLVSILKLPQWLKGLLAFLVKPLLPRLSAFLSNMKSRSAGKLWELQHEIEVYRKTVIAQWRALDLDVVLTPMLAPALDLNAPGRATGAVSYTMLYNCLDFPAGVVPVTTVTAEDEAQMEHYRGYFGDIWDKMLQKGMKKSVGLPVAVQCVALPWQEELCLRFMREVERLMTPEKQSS
Summary of the method: (§3)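 Solubilized membrane lysate of COS-7 cells transiently transfected with full-length human FAAH cDNA. Aliquots quenched in 0.1 N HCl at three times; oleamide/oleic acid extracted into EtOAc and separated by TLC. Initial rates (≤10–20% conversion) analysed by Lineweaver–Burk plot.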

Mus musculus [13] = assay: Antinociceptive activity in CD1 mouse assessed as thermal-stimulus induced tail flick latency at 1.8 to 5.6 mg/kg, iv after 30 to 60 mins; format: functional, organism-based
Summary of the method: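 Tail flick at 52 °C in mice, dosed i.v. Baseline responders within 5 s were kept and retested at several times after dosing. Cut-off 10 s, scored 100%. % antinociception = 100 × (test latency − control latency)/(10 − control latency).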

[14] = target: T2, Fatty-acid amide hydrolase 1 (Homo sapiens); assay: Competitive inhibition of full-length human FAAH expressed in COS-7 cells by Lineweaver-Burk analysis; format: cell-based; summary of the method: as §3
[15] = Half life in rat liver microsomes; format: ADME, Microsome
Mus musculus [16] = assay: Antinociceptive activity in CD1 mouse assessed as thermal-stimulus induced tail flick latency at 1 to 3.2 mg/kg, iv after 150 mins; format: functional, organism-based
Summary of the method: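 Mice given compound i.v.; tail-flick latency to 52 °C water measured at several times after dosing. Animals not responding within 5 s at baseline were excluded, and a 10 s cut-off was scored as 100%. % antinociception = 100 × (test − control latency)/(10 − control latency).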

[17] = Half life in human liver microsomes; format: ADME, Microsome

Compound | fold change (FC) (Mus musculus [1]) | fold change (FC) (Mus musculus [2]) | fold change (FC) (Mus musculus [4]) | fold change (FC) (Mus musculus [6]) | fold change (FC) (Mus musculus [7]) | fold change (FC) (Mus musculus [8]) | fold change (FC) (Mus musculus [9]) | fold change (FC) (Mus musculus [10]) | also measured
O=C(O)c1cccc(-c2cnc(C(=O)[C@H]3CCc4cc(Oc5ccccc5)ccc4C3)o2)n1 | 3.5 | 0.7 | 5 | 2 | 1.5 | 1.1 | 2.1 | 1 | fold change (FC) (Mus musculus [3]): 1.4; Ki [5]: 25 nM; fold change (FC) (Mus musculus [11]): 3.7; inhibition [12]: Active; Activity (Mus musculus [13]): Active; inhibition [14]: Active
O=C(CCCCCCc1ccccc1)c1ncc(-c2ccccn2)o1 | 11 | – | 7 | 4.6 | 3.3 | 0.9 | 1.6 | – | half-life [15]: 2 min
CN1CC[C@]23c4c5ccc(O)c4O[C@H]2[C@@H](O)C=C[C@H]3[C@H]1C5 | – | – | – | – | – | – | – | – | Activity (Mus musculus [16]): Active
O=C(c1ncc(-c2ccccn2)o1)C1CCc2cc(OCc3ccccc3)ccc2C1 (configuration not stated) | – | – | – | – | – | – | – | – | half-life [17]: 12 min
O=C(O)c1cccc(-c2cnc(C(=O)C3Cc4ccc(Oc5ccccc5)cc4C3)o2)n1 (configuration not stated) | – | 0.8 | – | 1.2 | 1 | – | – | 0.9 | –
